Experimental data gathered from unrelated publications.
Lines come from different studies, so protocols differ.

| Compound | cell line | test | setting | endpoint | value |
| --- | --- | --- | --- | --- | --- |
| Nc1ncnc2c1c(/C=C/C(=O)N1CCOCC1)nn2CC1CCCC1 | OE33 | cell growth or viability, resazurin | 5 days | EC50 | > 30 µM |
| S=C(Nc1ccccc1)Nc1ccc(Oc2nnc(-c3ccc(Cl)cc3)c3ccccc23)cc1 | HepG2 | cell growth or viability, MTT | 10 µM, 24 h | viability | 2.77% |
| CCOC(=O)c1nn(-c2cccc(Cl)c2)/c(=N/N=C(\C)c2ccc(NC(=O)c3ccc(Cl)cc3)cc2)s1 | HepG2 | cell growth or viability, MTT | 0.156 µM | viability | 24.6% |
| CC(=NNC(=O)c1ccccc1O)c1ccc(Nc2nnc(-c3ccc(Cl)cc3)c3ccccc23)cc1 | HepG2 | cell growth or viability, MTT | 1.25 µM | cell death | 12.8% |
| CNc1ncc2c(/C=C/C(=O)N3CCC(CCO)CC3)nn(CC3CCCC3)c2n1 | OE33 | cell growth or viability, resazurin | 5 days | EC50 | > 30 µM |
| O=C(Nc1ccc(Oc2nnc(-c3ccc(Cl)cc3)c3ccccc23)cc1)c1ccccc1 | HepG2 | cell growth or viability, MTT | 78 nM | cell death | 3.97% |
| CC(C)(C)c1cnc(CSc2cnc(NC(=O)C3CCN(C(=O)COCCOCCSc4cccc5c4C(=O)N(C4CCC(=O)NC4=O)C5=O)CC3)s2)o1 (stereo not drawn) | HH | cell growth or viability, CCK-8 | 0.4 µM | viability | 47.3% |
| O=C(Nc1ccc(C(F)(F)F)cc1)Nc1cccc(Br)c1 | LAD2 | degranulation |  | IC50 | 1.24 µM |
| CNc1ncc2c(/C=C/C(=O)N3CCC(OC)CC3)nn(Cc3cccc(OC)c3)c2n1 | OE33 | cell growth or viability, resazurin | 5 days | EC50 | 2.89 µM |
| CC(C)(C)c1cnc(CSc2cnc(NC(=O)C3CCN(CCCCSc4cccc5c4C(=O)N(C4CCC(=O)NC4=O)C5=O)CC3)s2)o1 (stereo not drawn) | HH | cell growth or viability, CCK-8 | 50 nM | viability | 96.8% |
| CC(C)OC(=O)C(n1cccn1)n1cccn1 | A-431 | cell growth or viability, MTT | 72 h | IC50 | > 50 µM |
| CCOC(Cn1nc(/C=C/C(=O)N2CCC(OC)CC2)c2cnc(NC)nc21)OCC | OE33 | cell growth or viability, resazurin | 5 days | EC50 | > 30 µM |
| CC(=NNC(=O)c1cccnc1)c1ccc(Nc2nnc(-c3ccc(Cl)cc3)c3ccccc23)cc1 | HepG2 | cell growth or viability, MTT | 2.5 µM, 24 h | viability | 6.93% |
| CC1CCN(C(=O)/C=C/c2nn(CC3CCCC3)c3ncnc(N)c23)CC1 | OE33 | cell growth or viability, resazurin | 5 days | EC50 | > 30 µM |
| CC(=O)c1nn(-c2ccccc2Cl)/c(=N/N=C(\C)c2ccc(NC(=O)c3ccccc3)cc2)s1 | HepG2 | cell growth or viability, MTT | 0.156 µM | viability | 30.2% |
| CC(C)(C)c1cnc(CSc2cnc(NC(=O)C3CCN(CCCCCCCCSc4cccc5c4CN(C4CCC(=O)NC4=O)C5=O)CC3)s2)o1 (stereo not drawn) | HH | cell growth or viability, CCK-8 | 10 nM | viability | 99.7% |
| O=C(Nc1ccccc1)Nc1ccc(Oc2nnc(-c3ccc(Cl)cc3)c3ccccc23)cc1 | HepG2 | cell growth or viability, MTT | 0.625 µM, 24 h | viability | 5.31% |
| C=CC(=O)NC1CCN(c2ncc3ncnc(Nc4ccc(Oc5ccc6c(c5)ncn6C)c(C)c4)c3n2)CC1 | NCI-H292 | cell growth or viability |  | EC50 | 0.0826 µM |
| CC(C)(C)c1cnc(CSc2cnc(NC(=O)C3CCN(C(=O)CCCSc4cccc5c4C(=O)N(C4CCC(=O)NC4=O)C5=O)CC3)s2)o1 (stereo not drawn) | HH | cell growth or viability, CCK-8 | 1 nM | viability | 98.1% |
| CC(=NNC(N)=S)c1ccc(Nc2nnc(-c3ccc(Cl)cc3)c3ccccc23)cc1 | HepG2 | cell growth or viability, MTT | 2.5 µM | cell death | 91.9% |
| Nc1ncnc2c1c(/C=C/C(=O)N1CCCC1)nn2CC1CCCC1 | OE33 | cell growth or viability, resazurin | 5 days | EC50 | > 30 µM |
